Laboratory results from ChEMBL document CHEMBL1124353, “(R)- and (S)-5,6,7,8-tetrahydro-1-hydroxy-N,N-dipropyl-9H-benzocyclohepten- 8-ylamine. Stereoselective interactions with 5-HT1A receptors in the brain” (J Med Chem, 1989).

Columns and labels:
Rattus norvegicus [1] = assay: In vivo accumulation of dopamine in striatum of rat brain at 32 umol/Kg; assay type: functional
Procedure, shortened: (§1)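 Nonreserpinised male Sprague–Dawley rats (180–220 g) given drug as hydrochloride sc in saline, 30 min before aromatic L-amino acid decarboxylase inhibitor NSD 1015; killed 30 min after NSD 1015. Striatum and limbic system (rhinal fissure landmark) dissected. 5-HTP or DOPA measured by ion-pair reversed-phase HPLC with electrochemical detection, ng/g; means ± SEM, n = 3–7 per dose group, Dunnett's test vs control.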

Rattus norvegicus [2] = assay: In vivo accumulation of 5-HTP in limbic of rat brain for following at 32 umol/Kg; assay type: functional; procedure, shortened: as §1
[3] = biological target: T1, 5-hydroxytryptamine receptor 1A (Rattus norvegicus, UniProt P19327); assay: Affinity for 5-hydroxytryptamine 1A receptor site
T1 sequence (P19327 whole entry): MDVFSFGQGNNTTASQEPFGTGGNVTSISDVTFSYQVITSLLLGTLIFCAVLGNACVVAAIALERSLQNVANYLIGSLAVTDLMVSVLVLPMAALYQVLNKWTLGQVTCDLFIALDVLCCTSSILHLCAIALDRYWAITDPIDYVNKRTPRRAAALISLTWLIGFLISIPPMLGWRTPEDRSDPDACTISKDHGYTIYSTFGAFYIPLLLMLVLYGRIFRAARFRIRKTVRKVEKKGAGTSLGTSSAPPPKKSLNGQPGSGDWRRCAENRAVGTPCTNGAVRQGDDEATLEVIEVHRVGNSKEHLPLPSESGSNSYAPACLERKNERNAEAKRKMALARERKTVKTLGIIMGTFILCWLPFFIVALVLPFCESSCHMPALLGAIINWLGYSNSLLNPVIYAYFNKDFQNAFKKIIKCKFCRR
Procedure, shortened: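 Rat (male Sprague–Dawley) cortex plus hippocampus homogenised in 50 mM Tris-HCl with 4.0 mM CaCl2 and 5.7 mM ascorbate, pH 7.5, washed, pooled (≥6 rats), pargyline 10 μM pretreated. Incubated at 37 °C for 10 min with 2 nM [3H]-8-OH-DPAT and 1–300 nM competitor. Filtered, scintillation counted; 10 μM 5-HT defines nonspecific binding. Ki from nonlinear least-squares using Kd 1.4 nM.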

Rattus norvegicus [4] = assay: In vivo accumulations of dopamine in limbic of rat brain at 32 umol/Kg; assay type: functional; procedure, shortened: as §1
Rattus norvegicus [5] = assay: In vivo accumulation 5-HTP in striatum of rat brain striatum at 32 umol/Kg; assay type: functional; procedure, shortened: as §1
Rattus norvegicus [6] = assay: In vivo accumulations of dopamine in limbic of rat brain for at 3.2 umol/Kg; assay type: functional; procedure, shortened: as §1
Rattus norvegicus [7] = assay: In vivo accumulation of dopamine in striatum of rat brain at 3.2 umol/Kg; assay type: functional; procedure, shortened: as §1
Rattus norvegicus [8] = assay: In vivo accumulations of dopamine in limbic of rat brain at 10 umol/Kg; assay type: functional; procedure, shortened: as §1
Rattus norvegicus [9] = assay: In vivo accumulation of 5-HTP in limbic of rat brain at 3.2 umol/Kg; assay type: functional; procedure, shortened: as §1
Rattus norvegicus [10] = assay: In vivo accumulation 5-HTP in striatum of rat brain at 10 umol/Kg; assay type: functional; procedure, shortened: as §1
Rattus norvegicus [11] = assay: In vivo accumulation of 5-HTP in limbic of rat brain for following at 10 umol/Kg; assay type: functional; procedure, shortened: as §1
Rattus norvegicus [12] = assay: In vivo accumulation of dopamine in striatum of rat brain at 10 umol/Kg; assay type: functional; procedure, shortened: as §1
Rattus norvegicus [13] = assay: In vivo accumulation 5-HTP in striatum of rat brain at 3.2 umol/Kg; assay type: functional; procedure, shortened: as §1
Rattus norvegicus [14] = assay: In vivo accumulation of 5-HTP in limbic of rat brain for following at 32 umol/kg reserpine pretreatment; assay type: functional
Procedure, shortened: (§2)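 Male Sprague–Dawley rats pretreated with reserpine (8 μmol/kg, 4 h before), then given drug sc as hydrochloride in saline 30 min before NSD 1015 decarboxylase inhibition; killed 30 min later. Striatal and limbic 5-HTP or DOPA determined by ion-pair reversed-phase HPLC with electrochemical detection, ng/g; means ± SEM, n = 3–7; Dunnett's test vs reserpinised controls.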

Rattus norvegicus [15] = assay: In vivo accumulation of dopamine in striatum of rat brain at 32 umol/kg with reserpine pretreatment; assay type: functional; procedure, shortened: as §2
Rattus norvegicus [16] = assay: In vivo accumulation 5-HTP in striatum of rat brain striatum at 32 umol/kg reserpine pretreatment; assay type: functional; procedure, shortened: as §2

| Structure (SMILES) | Dose (Rattus norvegicus [1]) [µM/kg] | Dose (Rattus norvegicus [2]) [µM/kg] | Ki [3] [nM] | Dose (Rattus norvegicus [4]) [µM/kg] | Dose (Rattus norvegicus [5]) [µM/kg] | Dose (Rattus norvegicus [6]) [µM/kg] | Dose (Rattus norvegicus [7]) [µM/kg] | Dose (Rattus norvegicus [8]) [µM/kg] | Dose (Rattus norvegicus [9]) [µM/kg] | Dose (Rattus norvegicus [10]) [µM/kg] | Dose (Rattus norvegicus [11]) [µM/kg] | Dose (Rattus norvegicus [12]) [µM/kg] | Dose (Rattus norvegicus [13]) [µM/kg] | Dose (Rattus norvegicus [14]) [µM/kg] | Dose (Rattus norvegicus [15]) [µM/kg] | Dose (Rattus norvegicus [16]) [µM/kg] |
| --- | --- | --- | --- | --- | --- | --- | --- | --- | --- | --- | --- | --- | --- | --- | --- | --- |
| CCCN(CCC)[C@@H]1CCCc2cccc(O)c2C1 | 1035 | 76 | 29.7 | 437 | 54 | 408 | 1068 | 314 | 132 | 60 | 122 | 919 |  |  |  |  |
| CCCN(CCC)[C@H]1CCCc2cccc(O)c2C1 |  |  | > 300 |  |  | 331 | 1003 | 381 | 194 | 98 | 170 | 830 | 110 | 154 | 1934 | 74 |
